Results collected from several papers.
Target: Platelet-derived growth factor receptor alpha (PDGFRA, Homo sapiens, UniProt P16234)

SMILES	read-out	technique	concentration	remaining binding
CNCc1ccccc1-c1csc([C@H](C)Nc2nc(C)nc3cc(OC)c(OC)cc23)c1	cell-free assay	competition with immobilised ligand	1 µM	92%
COc1cnc(Nc2cccc(S(N)(=O)=O)c2)nc1N1CCN(c2ccccc2)CC1	binding	competition with immobilised ligand	1 µM	85%
O=C(c1ccc(Nc2ncc(Cl)c(-c3cc4ccccc4s3)n2)cc1)N1CCC(N2CCCC2)CC1	binding	competition with immobilised ligand	1 µM	35%
Cc1cnn2ncc(-c3ccnc(N(C)C)n3)c2c1	binding	–	1 µM	97%
N#Cc1ccccc1CSc1nnc2c(n1)[nH]c1ccccc12	binding	competition with immobilised ligand	10 µM	94%
F[C@@H]1CCN(c2nccc(-c3cnn4ncccc34)n2)C1	binding	–	1 µM	100%
CC1=C(C#N)C(c2ccc3c(c2)c(NC(=O)c2ccccc2C)nn3C)C(C#N)=C(C)N1	cell-free assay	competition with immobilised ligand	1 µM	86%
CN(C)c1ncc(F)c(-c2cnn3ncccc23)n1	binding	–	1 µM	67%
CSc1cccnc1N1CCN(Cc2nc3ccccc3[nH]2)CC1	cell-free assay	competition with immobilised ligand	1 µM	89%
O=C(Nc1c[nH]nc1C(=O)NC1CCNCC1)c1cc(F)cc(F)c1	binding	competition with immobilised ligand	1 µM	83%
COc1ccnn2ncc(-c3ccnc(N(C)C)n3)c12	binding	–	1 µM	74%
COC(=O)Nc1nc2ccc(C(=O)c3ccccc3)cc2[nH]1	cell-free assay	competition with immobilised ligand	10 µM	7.8%
Nc1ncc2c(n1)-c1c([nH]c3ccc(C#CC4CC4)cc13)CCCC2	binding	competition with immobilised ligand	1 µM	76%
CN(C)c1nccc(-c2cnn3ncccc23)n1	binding	–	1 µM	100%
CCS(=O)(=O)c1cc2cc(C[C@@](O)(CC(C)(C)c3ccc(F)cc3C(N)=O)C(F)(F)F)[nH]c2cn1	cell-free assay	competition with immobilised ligand	1 µM	99%
C[C@H]1CCN(c2nccc(-c3cnn4ncccc34)n2)C1	binding	–	1 µM	83%
Cc1cc(C)c(-n2ccn3nc(-c4cccnc4)cc23)cc1NC(=O)c1cc(C#N)cc(S(F)(F)(F)(F)F)c1	cell-free assay	competition with immobilised ligand	0.1 µM	67.4%
O=C(NCCCN1CCOCC1)c1ccc(Nc2ncc(Cl)c(-c3ccc(Cl)s3)n2)cc1	binding	competition with immobilised ligand	1 µM	10%
COc1ccc2c(c1)O[C@@H](c1ccc(OC)c(OC)c1)C[C@H]2NC(=O)C1(c2ccc3c(c2)OC(F)(F)O3)CC1	cell-free assay	competition with immobilised ligand	1 µM	78%
COc1cnc(Nc2cccc(S(N)(=O)=O)c2)nc1N1CCN(c2ccccc2)C(=O)C1	binding	competition with immobilised ligand	1 µM	82%
N[C@H]1CCN(c2nccc(-c3cnn4ncccc34)n2)C1	binding	–	1 µM	90%
C[C@@H](c1ccc(-n2cnc3c(N)ncnc32)cc1)N1CCc2nn(C)c(Cc3ccccc3)c2C1=O	binding	competition with immobilised ligand	0.1 µM	20%
C[C@@H]1CN(c2ccc3ncc(-c4ccc5[nH]nc(C6CC6)c5c4)n3n2)C[C@H](C)O1	binding	competition with immobilised ligand	0.5 µM	76%
COc1cccc(CNC(=O)c2nc3scc(COCc4ccc(C(=O)O)cc4)c3c(=O)[nH]2)c1	cell-free assay	competition with immobilised ligand	1 µM	56.3%
O=C(NCCCN1CCOCC1)c1ccc(Nc2nccc(-c3cc4ccccc4s3)n2)cc1	binding	competition with immobilised ligand	1 µM	64%
